{"source": "ChEMBL document CHEMBL1147108", "about": "“Comparison of disk diffusion and agar dilution methods for erythromycin and ciprofloxacin susceptibility testing of Campylobacter jejuni subsp. jejuni” (2007)", "type_in_all_cases": "functional", "key": {"Campylobacter jejuni [1]": {"test_system": "Campylobacter jejuni", "test": "Antibacterial activity against susceptible Campylobacter jejuni isolates by disk diffusion test", "conditions": "for MIC: Campylobacter jejuni", "method_in_brief": "(§1)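 Isolate suspensions were made in Mueller-Hinton broth to 0.5 McFarland and spread on Mueller-Hinton agar with 5% sheep blood. Disks used were erythromycin 15 μg and ciprofloxacin 5 μg. Plates were held at 37°C for 48 h, and inhibition zone diameters were measured with slipping calipers; 6 mm means no zone.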"}, "Campylobacter jejuni [2]": {"test_system": "Campylobacter jejuni", "test": "Antibacterial activity against susceptible Campylobacter jejuni isolates by agar dilution test", "method_in_brief": "(§2)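 Agar dilution MICs of clinical C. jejuni isolates, run at 37°C following CLSI recommendations; C. jejuni ATCC 33560 served as control strain.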"}, "Campylobacter jejuni [3]": {"test_system": "Campylobacter jejuni", "test": "Antimicrobial activity against ciprofloxacin-resistant Campylobacter jejuni isolates by disk diffusion test", "method_in_brief": "as §1"}, "Campylobacter jejuni [4]": {"test_system": "Campylobacter jejuni", "test": "Antimicrobial activity against ciprofloxacin-resistant Campylobacter jejuni isolate by agar dilution test", "method_in_brief": "as §2"}, "Campylobacter jejuni [5]": {"test_system": "Campylobacter jejuni", "test": "Antibacterial activity against erythromycin-resistant Campylobacter jejuni isolates by disk diffusion test", "method_in_brief": "as §1"}, "Campylobacter jejuni [6]": {"test_system": "Campylobacter jejuni", "test": "Antibacterial activity against erythromycin-resistant Campylobacter jejuni isolates by agar dilution test", "method_in_brief": "as §2"}}}
{"smiles": "O=C(O)c1cn(C2CC2)c2cc(N3CCNCC3)c(F)cc2c1=O", "note": "[CIPROFLOXACIN]", "values": [{"measurement": "inhibition zone (IZ)", "setting": "Campylobacter jejuni [1]", "result": 21, "unit": "mm"}, {"measurement": "MIC", "setting": "Campylobacter jejuni [1]", "result": 0.06, "unit": "µg/mL"}, {"measurement": "MIC", "setting": "Campylobacter jejuni [2]", "result": 0.06, "unit": "µg/mL"}, {"measurement": "inhibition zone (IZ)", "setting": "Campylobacter jejuni [3]", "result": 6, "unit": "mm"}, {"measurement": "MIC", "setting": "Campylobacter jejuni [3]; Campylobacter jejuni", "result": 4, "unit": "µg/mL"}, {"measurement": "MIC", "setting": "Campylobacter jejuni [4]", "result": 4, "unit": "µg/mL"}]}
{"smiles": "CC[C@H]1OC(=O)[C@H](C)[C@@H](O[C@H]2C[C@@](C)(OC)[C@@H](O)[C@H](C)O2)[C@H](C)[C@@H](O[C@@H]2O[C@H](C)C[C@H](N(C)C)[C@H]2O)[C@](C)(O)C[C@@H](C)C(=O)[C@H](C)[C@@H](O)[C@]1(C)O", "note": "[ERYTHROMYCIN]", "values": [{"measurement": "inhibition zone (IZ)", "setting": "Campylobacter jejuni [1]", "result": 17.5, "unit": "mm"}, {"measurement": "MIC", "setting": "Campylobacter jejuni [1]", "result": 0.06, "unit": "µg/mL"}, {"measurement": "inhibition zone (IZ)", "setting": "Campylobacter jejuni [5]", "result": 6, "unit": "mm"}, {"measurement": "MIC", "setting": "Campylobacter jejuni [5]; Campylobacter jejuni", "result": "≥ 256", "unit": "µg/mL"}, {"measurement": "MIC", "setting": "Campylobacter jejuni [2]", "result": 0.06, "unit": "µg/mL"}, {"measurement": "MIC", "setting": "Campylobacter jejuni [6]", "result": "≥ 256", "unit": "µg/mL"}]}
